Assay [1] concerns the target T1, B2 bradykinin receptor (Homo sapiens, UniProt P30411).
T1 sequence (P30411 whole entry): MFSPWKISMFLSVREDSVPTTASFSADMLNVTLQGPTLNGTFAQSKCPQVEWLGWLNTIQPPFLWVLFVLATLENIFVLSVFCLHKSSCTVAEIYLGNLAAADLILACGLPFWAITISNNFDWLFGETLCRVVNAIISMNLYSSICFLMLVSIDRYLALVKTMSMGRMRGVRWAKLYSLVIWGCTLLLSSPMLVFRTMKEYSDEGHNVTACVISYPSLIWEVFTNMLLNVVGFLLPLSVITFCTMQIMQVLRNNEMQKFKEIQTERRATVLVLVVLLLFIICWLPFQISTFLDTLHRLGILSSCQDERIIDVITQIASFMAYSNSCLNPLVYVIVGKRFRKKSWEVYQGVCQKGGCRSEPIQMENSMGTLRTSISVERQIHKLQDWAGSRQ
Description: In vitro inhibitory activity towards human bradykinin receptor B2 expressed in CHO cells using [3H]BK (1.0 nM) as a radioligand. Format: cell-based. A digest of the protocol: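 Stably transfected CHO (dhfr-) cells seeded at 3.0 × 10^4 cells/well, cultured 1 day, then incubated with test compounds for 2 h at 4 °C. Binding buffer was HEPES/N-methyl-D-glucamine pH 7.2 with bacitracin, enalaprilat and BSA. Cells solubilized in SDS/NaOH and counted by scintillation; nonspecific binding with 1 μM unlabeled BK. Run three times.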

Assay [2] deals with T2, B2 bradykinin receptor (Cavia porcellus, UniProt O70526).
T2 sequence (O70526 whole entry): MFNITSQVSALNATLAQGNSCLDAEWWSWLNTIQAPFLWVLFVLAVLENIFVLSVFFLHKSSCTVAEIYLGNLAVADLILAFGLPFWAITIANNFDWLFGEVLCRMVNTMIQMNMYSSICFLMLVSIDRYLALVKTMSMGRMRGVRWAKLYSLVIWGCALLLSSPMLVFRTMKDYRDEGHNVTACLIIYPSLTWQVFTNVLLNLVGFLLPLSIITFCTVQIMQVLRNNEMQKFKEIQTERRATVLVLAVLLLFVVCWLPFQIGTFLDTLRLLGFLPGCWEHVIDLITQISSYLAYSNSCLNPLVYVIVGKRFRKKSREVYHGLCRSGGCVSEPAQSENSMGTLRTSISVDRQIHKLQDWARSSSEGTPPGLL
Description: In vitro inhibitory activity towards bradykinin receptor B2 using [3H]BK (0.06 nM) as a radioligand in guinea pig ileum membrane preparation. The class given is cell membranes. In outline:
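Ileal membranes from male Hartley guinea pigs, prepared in TES/1,10-phenanthroline pH 6.8 with 100000 g pellet. Membranes (0.2 mg protein/mL) incubated with [3H]BK and varying compound concentrations 60 min at room temperature in binding buffer with bacitracin, DTT, captopril, BSA. Filter harvest, scintillation counting; nonspecific with 1 μM BK. IC50 as mean of ≥3 determinations.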

The test system of assay [3] is Cavia porcellus. In words: Compound was evaluated for percentage inhibition against BK-induced bronchoconstriction in anesthetized guinea pig, intravenously at a concentration of 1 mg/kg. The class given is functional. As to conditions: route intravenous. A digest of the protocol: (§1)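 Male Hartley guinea pigs (470-750 g), fasted overnight, pentobarbital 30 mg/kg ip, tracheal and jugular cannulation, ventilated 10 mL/kg at 60 breaths/min; alcuronium 0.5 mg/kg iv, propranolol 10 mg/kg sc. BK 5 μg/kg iv; compound in 5% citric acid iv 25 min later, BK repeated 5 min after drug. Peak insufflation pressure rise (Konzett-Rossler); % inhibition vs vehicle, n=3-4.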

The test system of assay [4] is Cavia porcellus. In words: Compound was evaluated for percentage inhibition against BK-induced bronchoconstriction in anesthetized guinea pig, intravenously at a concentration of 10 mg/kg. Format: functional. As to conditions: route intravenous. A digest of the protocol:
as §1

For orientation: IC50 means the concentration that inhibits the measured activity by half. High values mean lower potency, low ones higher potency. `CNC(=O)c1ccc(/C=C/C(=O)NCC(=O)N(C)c2ccc(Cl)c(COc3cccc4c(N(C)C)cc(C)nc34)c2Cl)cc1`: the half-maximal inhibitory concentration (IC50) was 3.2 nM in assay [1] and 1.8 nM in assay [2].
On to `Cc1cc(N(C)C)c2cccc(OCc3c(Cl)ccc(N(C)C(=O)CNC(=O)/C=C/c4ccc(C(=O)N(C)C)cc4)c3Cl)c2n1`, for which the IC50 in assay [1] came to 2.1 nM; in assay [2] it was 2.9 nM.
For `CNC(=O)c1ccc(/C=C/C(=O)NCC(=O)N(C)c2ccc(Cl)c(COc3cccc4c(-n5ccnc5)cc(C)nc34)c2Cl)cc1` the same measures were 0.28 nM and 3.7 nM.
The corresponding values for `CNC(=O)c1ccc(/C=C/C(=O)NCC(=O)N(C)c2ccc(Cl)c(COc3cccc4c(-n5cccn5)cc(C)nc34)c2Cl)cc1` are 0.17 nM and 2.7 nM.
Usually inhibition in vivo stands for how much of the control response was suppressed. Consider `Cc1cc(-n2ccnc2)c2cccc(OCc3c(Cl)ccc(-n4cccc4CNC(=O)/C=C/c4ccc(C(=O)N(C)C)cc4)c3Cl)c2n1`, for which the IC50 was 0.26 nM in assay [1] and 3 nM in assay [2]. In assay [3], this compound came in with an inhibition in vivo at 1 mg/kg of 46%.
Consider `CNC(=O)c1ccc(/C=C/C(=O)NCC(=O)N(C)c2ccc(Cl)c(COc3cccc4c(-n5cncn5)cc(C)nc34)c2Cl)cc1`, for which the IC50 in assay [1] was determined as 0.23 nM; in assay [2] it was 4.4 nM.
Regarding `Cc1cc(-n2ccnc2)c2cccc(OCc3c(Cl)ccc(N(C)C(=O)CNC(=O)/C=C/c4ccc(C(=O)N(C)C)cc4)c3Cl)c2n1`, the 50% inhibitory concentration (IC50) in assay [1] worked out at 0.35 nM; in assay [2] it was 4.3 nM.
The corresponding values for `Cc1cc(-n2ccnn2)c2cccc(OCc3c(Cl)ccc(N(C)C(=O)CNC(=O)/C=C/c4ccc(C(=O)N(C)C)cc4)c3Cl)c2n1` are 0.28 nM and 9.1 nM.
As for `Cc1cc(-n2ccnc2)c2cccc(OCc3c(Cl)ccc(N(C)C(=O)CNC(=O)Nc4cccc(C(=O)Nc5ccncc5)c4)c3Cl)c2n1`, the IC50 in assay [1] was 0.23 nM; in assay [2], 6.6 nM. Further, the inhibition in vivo at 10 mg/kg in assay [4] turned out to be 56.8%.
As for `Cc1cc(-n2ccnc2)c2cccc(OCc3c(Cl)ccc(-n4cccc4CNC(=O)/C=C/c4ccc(C(=O)NCc5ccccn5)cc4)c3Cl)c2n1`, the results for the IC50 in assay [1] and in assay [2] were 0.43 nM and 6 nM, respectively.
The corresponding values for `Cc1cc(-n2cccn2)c2cccc(OCc3c(Cl)ccc(N(C)C(=O)CNC(=O)/C=C/c4ccc(C(=O)N(C)C)cc4)c3Cl)c2n1` are 0.18 nM and 3.3 nM.
For `Cc1cc(-n2ccnc2)c2cccc(OCc3c(Cl)ccc(N(C)C(=O)CNC(=O)/C=C/c4ccc(C(=O)Nc5ccncc5)cc4)c3Cl)c2n1`, the IC50 in assay [1] stood at 0.42 nM; in assay [2] it was 17 nM.
For `CNC(=O)c1ccc(/C=C/C(=O)NCC(=O)N(C)c2ccc(C)c(COc3cccc4c(-c5ccccc5)cc(C)nc34)c2C)cc1` the same measures were 1 nM and 3.1 nM.
Compound `N=C(N)NCCC[C@@H](N)C(=O)N[C@@H](CCCNC(=N)N)C(=O)N1CCC[C@H]1C(=O)N1C[C@H](O)C[C@H]1C(=O)NCC(=O)N[C@@H](Cc1cccs1)C(=O)N[C@@H](CO)C(=O)N1Cc2ccccc2C[C@@H]1C(=O)N1[C@H](C(=O)N[C@@H](CCCNC(=N)N)C(=O)O)C[C@@H]2CCCC[C@@H]21` [ICATIBANT] displayed an inhibition in vivo at 1 mg/kg in assay [3] of 63.4%.

The values are drawn from ChEMBL document CHEMBL1149113 (J Med Chem, 2004).
